697 NFkB inh: inhibitors of PMA/ionomycin-induced NF-kB reporter, 697 cells, primary screen, B-cell NF-kB inhibitor project, cell-based, luminescence, uHTS; inhibition, % at 4 µM; AID 435022, 2010; 697 B-cell NF-kB luciferase reporter, 16 h; 330,000 tested, 0.33% active; in the data active = inhibition above about 35%
CRFBP-R2 block: antagonists of CRF-BP/CRF-R2 complex, primary screen, cell-based, HEK293, calcium dye fluorescence, uHTS; CRF-induced calcium fluorescence; inhibition, % at 11.8 µM; AID 588475, 2011; 350,000 tested, 0.59% active;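 active = inhibition of the ligand-induced calcium signal above about 50% at the single tested concentration, limit read from the data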
CHOP UPR activ: activators of apoptotic CHOP UPR arm, primary screen, cell-based, CHO-CHOP luciferase reporter, luminescence, uHTS | UPR activation; percent of tunicamycin response over DMSO baseline | activation, % at 10 µM | 330,000 tested, 0.34% active | AID 449763, 2010;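 active = at 10 µM dose, activation of 40% or more, normalized to positive control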;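 also: 100% = tunicamycin at 10 µg/mL and 0% = DMSO alone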
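measured by = luciferase luminescence | assay system = CHO-CHOP cells, stable luciferase reporter of PERK-eIF2a-CHOP signalling | amount = 500 reporter cells seeded per well | timing = 6 h compound exposure at 37 °C after overnight seeding | controls = positive tunicamycin 10 µg/mL, negative DMSO alone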
XBP1 UPR activ: activators of adaptive XBP1 UPR arm, primary screen, cell-based, CHO-XBP1 luciferase reporter, luminescence, uHTS; IRE1-XBP1 UPR activation; percent of tunicamycin response, DMSO as zero; activation, % at 20 µM; 330,000 tested, 0.33% active; AID 463104, 2010;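 active = versus positive control, 20 µM dose yields 30% or more activation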;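 also: 100% = tunicamycin at 10 µg/mL and 0% = DMSO only wells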
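incubation = overnight seeding at 37 °C, 6 h compound treatment at 37 °C | assay system = CHO-XBP1 cells stably carrying IRE1-XBP1-driven luciferase reporter | input = 1000 cells per well | detection = luciferase luminescence | dosing = single point, 20 µM final compound, 1% DMSO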
Jurkat NFkB inh: inhibitors of induced NF-kB luciferase reporter, primary screen, TCR NF-kB activation inhibitor project, cell-based, luminescence, uHTS | Jurkat, PMA/ionomycin-induced NF-kB luciferase reporter | inhibition, % at 4 µM | AID 435003, 2010 | 330,000 tested, 0.53% active; in the data active = inhibition above about 50%
Jurkat NFkB conf: PMA/ionomycin-induced NF-kB reporter inhibitors, Jurkat retest, confirmation, T-cell NF-kB inhibitor project, cell-based, luminescence, single concentration; shares compounds with Jurkat NFkB inh; Jurkat NF-kB luciferase, 16 h; inhibition, % at 4 µM; 2,700 tested, 27% active;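 active = inhibition reaching about 45% at 4 µM in either replicate, limit read from the data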;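 also: plate controls were PMA/ionomycin stimulated DMSO wells for no effect and unstimulated DMSO wells for full effect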
An asterisk follows results filed as active; / = no result given. The list is not random: actives were taken first. Their share in the collection is about 1.8%.

SMILES	697 NFkB inh	CRFBP-R2 block	CHOP UPR activ	XBP1 UPR activ	Jurkat NFkB inh	Jurkat NFkB conf
CC(C)c1ccc(/C=C2\SC(=O)N(CC(=O)NC3CCS(=O)(=O)C3)C2=O)cc1 (centres undefined)	-104	-5	8	4	-4	/
Cc1cc(-c2ccc(C)c(S(=O)(=O)N3CCN(c4ccc([N+](=O)[O-])cc4)CC3)c2)on1	-9	-7	2	-3	54*	64*
CCOC(=O)c1ccc(N/C=C\C(=O)c2cccc(OC)c2)cc1	-65	10	3	2	-29	/
COc1ccc(-c2cc(C(=O)N3CCN(c4ccccc4)CC3)c3ccccc3n2)cc1	-52	-20	1	2	60*	-11
CC(=O)Nc1ccc(S(=O)(=O)N2CCN(C(=O)c3ncoc3-c3ccccc3)CC2)cc1	0	13	0	8	4	/
Cc1cccc(Sc2ccc([N+](=O)[O-])cn2)c1	17	47	-1	1	8	/
N#CCC(CNc1ncc(C(F)(F)F)cc1Cl)OC(=O)c1cccc([N+](=O)[O-])c1 (centres undefined)	16	-7	0	3	66*	14
CCN(CCCNC(=O)C1CCC(=O)N1Cc1ccccc1Cl)c1cccc(C)c1 (centres undefined)	-17	29	1	0	-33	/
CCN1/C(=C/c2ccc3ccccc3[n+]2CC)C=Cc2ccccc21	-1	9	13	16	97*	71*
O=C(Nc1nc2ccccc2[nH]1)c1cccc(Br)c1	-207	-6	6	3	-152	-115
CCOC(=O)c1ccc2nc(Nc3nc4ccc(F)cc4s3)sc2c1	10	-19	-9	-9	56*	85*
O=C(CCl)Nc1ccc(N=Nc2ccccc2)cc1	/	-12	/	/	/	/
COC(=O)c1ccc2nc(Nc3nc4c(F)cc(F)cc4s3)sc2c1	-3	4	-8	-5	63*	92*
O=C(CNC(=O)c1ccco1)N=Nc1c(O)n(CCc2ccccc2)c2ccccc12	3	17	0	12	67*	51*
CCn1c(C(=O)O)c(CC(=O)N(C)c2ccc(OC)cc2OC)c2ccccc21	13	9	-1	-5	3	/
O=C(c1ccco1)N1CCN(C(=O)N2c3ccccc3Sc3ccccc32)CC1	-74	-9	1	13	59*	55*
COC(=O)c1cccc(NC(=O)NC(=O)c2ccccc2Cl)c1	3	-13	-2	-2	62*	-7
CCn1cc(S(=O)(=O)Nc2ncccn2)cn1	-2	-5	0	-3	-6	/
NS(=O)(=O)c1cnccc1Oc1cccc(Cl)c1	-48	7	-1	-2	-33	/
COc1cccc(CNC(=O)c2cc3c(C)nc4ccccc4c3o2)c1	-15	-17	-1	-3	7	/
C[C@H](CO)N1C[C@H](C)[C@@H](CN(C)S(=O)(=O)c2cccs2)Oc2c(NC(=O)C3CC3)cccc2C1=O	16	-8	-1	-2	-1	/
COc1cc(/C=C2\SC(=S)N(NS(=O)(=O)c3ccccc3)C2=O)cc(OC)c1OC	28	27	-2	3	-2	/
N#CCC(CNc1ncc(C(F)(F)F)cc1Cl)OC(=O)c1c(F)cccc1F (centres undefined)	-3	-14	-2	-2	75*	21
Cc1cc(C(=O)Nc2sc3c(c2C#N)CCCCC3)cs1	-179	-68	2	1	-186	-105
CCCCCN1C=CC(=C2C(=O)c3ccccc3C2=O)C=C1	-18	-5	-10	-12	60*	40
C=CCNC(=O)CN(Cc1ccccc1)S(=O)(=O)c1ccccc1	8	-11	0	-5	-8	/
COc1cccc(C(=O)/C=C/Nc2cc(C)ccc2O)c1	-61	4	7	8	67*	-8
